# According to ChEMBL document CHEMBL1144766, “Discovery of quinolinediones exhibiting a heat shock response and angiogenesis inhibition” (J Med Chem, 2008):
# Activity calls are given as the source filed them. The calls are words filed in the database; no cut-off is given here.
# Tests used:
# [1] = (§1) Cytotoxicity against human NCI60 cells; type: functional; details: for TGI: read-out: Log TGI (converted)
# [2] = molecular target: Heat shock protein HSP 90-beta (Homo sapiens) (UniProt P08238); experiment: Binding affinity to N-terminal ATP binding site of Hsp90 at 100 uM after 30 mins
# Summary of the method: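 Compounds were made up in DMSO at 35 mM (stock) just before use and added to whole cell lysates at 100 µM final. Lysates were held on ice for 30 min, then incubated with geldanamycin-derivatized agarose beads at 4 °C with rocking for 60 min. Beads were washed, and eluted proteins were run on gels and blotted for Hsp90. Loss of the Hsp90 band indicated competition.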
# [3] = system: HUVEC; experiment: Effect on HUVEC growth at 1.0 ug/ml relative to control; type: functional, Homo sapiens
# [4] = system: NCI60; experiment: as §1; type: functional
# [5] = system: MCF7; experiment: Growth inhibition of human MCF7 cells after 48 hrs by sulforhodamine B assay; type: functional
# Summary of the method: (§2)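 Sulforhodamine B assay. Cells were seeded and incubated 24 h, then exposed to serial compound dilutions for 48 h. Plates were fixed with trichloroacetic acid, stained with SRB and read for optical density. GI50 was calculated from the OD data as the concentration giving 50% reduction in net protein increase. HUVEC were grown in EGM-2.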
# [6] = system: HUVEC; experiment: Effect on HUVEC growth at 0.001 ug/ml relative to control; type: functional, Homo sapiens
# [7] = system: HUVEC; experiment: Antiangiogenic activity in HUVEC assessed as number of junctions at 0.01 ug/ml after 24 hrs relative to control; type: functional
# Summary of the method: (§3)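 HUVEC grown in EGM-2. Matrigel was gelled in wells (15 min room temperature, then 30 min at 37 °C) and seeded with HUVEC at 2 × 10⁵ cells/mL. Compound was added in culture medium. After 24 h, cords and junctions were imaged by inverted microscope and digital camera. Cord length and junction number were measured relative to untreated controls.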
# [8] = system: HUVEC; experiment: Antiangiogenic activity in HUVEC assessed as number of junctions at 0.1 ug/ml after 24 hrs relative to control; type: functional; summary of the method: as §3
# [9] = system: HUVEC; experiment: Effect on HUVEC growth at 10 ug/ml relative to control; type: functional, Homo sapiens
# [10] = system: HUVEC; experiment: Antiangiogenic activity in HUVEC assessed as cord length at 1.0 ug/ml after 24 hrs relative to control; type: functional, cell-based; details: Homo sapiens; summary of the method: as §3
# [11] = system: HUVEC; experiment: Antiangiogenic activity in HUVEC assessed as cord length at 0.1 ug/ml after 24 hrs relative to control; type: functional, cell-based; details: Homo sapiens; summary of the method: as §3
# [12] = system: HUVEC; experiment: Growth inhibition of HUVEC after 48 hrs by sulforhodamine B assay; type: cell-based; details: human; summary of the method: as §2
# [13] = system: HUVEC; experiment: Antiangiogenic activity in HUVEC assessed as number of junctions at 0.001 ug/ml after 24 hrs relative to control; type: functional, cell-based; details: Homo sapiens; summary of the method: as §3
# [14] = system: HUVEC; experiment: Antiangiogenic activity in HUVEC assessed as cord length at 0.01 ug/ml after 24 hrs relative to control; type: functional, cell-based; details: Homo sapiens; summary of the method: as §3
# [15] = system: HUVEC; experiment: Effect on HUVEC growth at 0.1 ug/ml relative to control; type: functional, Homo sapiens
# [16] = system: HUVEC; experiment: Antiangiogenic activity in HUVEC assessed as cord length at 0.001 ug/ml after 24 hrs relative to control; type: functional, cell-based; details: Homo sapiens; summary of the method: as §3
# [17] = system: HUVEC; experiment: Antiangiogenic activity in HUVEC assessed as cord length at 10 ug/ml after 24 hrs relative to control; type: functional, Homo sapiens; summary of the method: as §3
# [18] = system: HUVEC; experiment: Antiangiogenic activity in HUVEC assessed as number of junctions at 1.0 ug/ml after 24 hrs relative to control; type: functional; summary of the method: as §3
# [19] = system: HUVEC; experiment: Effect on HUVEC growth at 0.01 ug/ml relative to control; type: functional, Homo sapiens
# [20] = system: NCI-H460; experiment: Growth inhibition of human NCI-H460 cells after 48 hrs by sulforhodamine B assay; type: functional; summary of the method: as §2
# Heat shock protein HSP 90-beta (Homo sapiens), sequence (P08238 whole entry): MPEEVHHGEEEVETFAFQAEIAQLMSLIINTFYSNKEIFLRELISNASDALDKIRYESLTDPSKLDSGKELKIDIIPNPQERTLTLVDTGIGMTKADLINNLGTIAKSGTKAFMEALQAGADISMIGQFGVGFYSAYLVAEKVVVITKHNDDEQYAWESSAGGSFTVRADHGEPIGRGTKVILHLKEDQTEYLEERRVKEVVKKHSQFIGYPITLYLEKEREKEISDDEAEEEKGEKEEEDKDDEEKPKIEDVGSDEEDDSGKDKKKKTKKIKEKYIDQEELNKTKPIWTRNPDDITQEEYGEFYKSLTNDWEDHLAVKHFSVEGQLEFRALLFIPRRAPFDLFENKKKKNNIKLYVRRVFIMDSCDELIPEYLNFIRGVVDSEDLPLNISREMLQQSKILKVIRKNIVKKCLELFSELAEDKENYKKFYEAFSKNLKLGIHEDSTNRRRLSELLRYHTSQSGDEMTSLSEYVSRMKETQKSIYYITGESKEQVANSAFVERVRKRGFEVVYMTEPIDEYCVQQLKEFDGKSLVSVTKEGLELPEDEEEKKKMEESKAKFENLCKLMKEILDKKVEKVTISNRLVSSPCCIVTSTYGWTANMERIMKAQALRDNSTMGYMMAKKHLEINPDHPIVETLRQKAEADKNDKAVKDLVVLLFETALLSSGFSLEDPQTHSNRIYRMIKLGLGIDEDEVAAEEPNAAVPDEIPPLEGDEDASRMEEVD
SMILES,GI50 [1],LC50 [1],TGI [1],Activity [2],other results
O=C1C(N2CC2)=CC(=O)c2nc(-c3ccc(-c4ccccc4)cc3)ccc21,7.94 µM,64.6 µM,26.9 µM,inactive,
COc1cc2c(nc1C)C(=O)C(N1CC1)=CC2=O,0.275 µM,4.37 µM,0.832 µM,inactive,
COc1cc(-c2ccc3c(n2)C(=O)C=C(NCc2ccccc2)C3=O)cc(OC)c1OC,,,,inactive,Activity [3]: 64%; Activity [4]: inactive; Activity [5]: 0.52 µg/mL; Activity [6]: 104%; Activity ([7]; Homo sapiens): inactive; Activity ([8]; Homo sapiens): inactive; Activity [9]: 13%; Activity [10]: inactive; Activity [11]: inactive; Activity [12]: 1.9 µg/mL; Activity [13]: inactive; Activity [14]: inactive; Activity [15]: 64%; Activity [16]: inactive; Activity [17]: 75%; Activity ([18]; Homo sapiens): inactive; Activity [19]: 92%; Activity [20]: 0.65 µg/mL
COc1cc2c(nc1-c1ccccc1)C(=O)C(N1CC1)=CC2=O,0.525 µM,4.9 µM,1.66 µM,inactive,
COc1cc(CNC2=CC(=O)c3nc(-c4ccccc4)ccc3C2=O)cc(OC)c1OC,2.34 µM,66.1 µM,15.5 µM,inactive,
COc1cc(CNC2=CC(=O)c3ccc(-c4ccccc4)nc3C2=O)cc(OC)c1OC,57.5 µM,,,inactive,Activity [4]: inactive
COCCCNC1=CC(=O)c2ccc(-c3ccccc3)nc2C1=O,5.5 µM,70.8 µM,28.8 µM,inactive,
COc1cc(-c2ccc3c(n2)C(=O)C=C(N2CC2)C3=O)cc(OC)c1OC,0.589 µM,5.5 µM,1.78 µM,inactive,
COc1cc(-c2ccc3c(n2)C(=O)C(NCc2ccccc2)=CC3=O)cc(OC)c1OC,2.69 µM,,63.1 µM,inactive,Activity [3]: 64%; Activity [4]: inactive; Activity [5]: 0.35 µg/mL; Activity [6]: 102%; Activity [7]: 50%; Activity [8]: 50%; Activity [9]: 14%; Activity [10]: inactive; Activity [11]: inactive; Activity [12]: 1.9 µg/mL; Activity [13]: inactive; Activity [14]: inactive; Activity [15]: 91%; Activity [16]: inactive; Activity [17]: 75%; Activity [18]: 50%; Activity [19]: 118%; Activity [20]: 0.43 µg/mL
Cc1ccc2c(n1)C(=O)C=C(N1CC1)C2=O,0.513 µM,7.94 µM,2.04 µM,inactive,
O=C1C(N2CCCC2)=CC(=O)c2nc(-c3ccccc3)ccc21,44.7 µM,,,inactive,Activity [4]: inactive
O=C1C=C(NCc2ccccc2)C(=O)c2nc(-c3ccccc3)ccc21,33.1 µM,,,inactive,Activity [4]: inactive
O=C1C(N2CC2)=CC(=O)c2nc(-c3ccccc3)ccc21,0.0275 µM,2.04 µM,0.324 µM,inactive,
Cc1cc2c(nc1-c1ccccc1)C(=O)C=C(N1CC1)C2=O,,,,inactive,
COCCCNC1=CC(=O)c2nc(-c3ccccc3)ccc2C1=O,3.55 µM,66.1 µM,19.1 µM,inactive,
COC1=CC(=O)c2nc(-c3cc(OC)c(OC)c(OC)c3)ccc2C1=O,,,,inactive,Activity [3]: 2%; Activity [5]: 0.24 µg/mL; Activity [6]: 106%; Activity ([7]; Homo sapiens): inactive; Activity [8]: 50%; Activity [9]: 23%; Activity [10]: inactive; Activity [11]: inactive; Activity [12]: 0.28 µg/mL; Activity [13]: inactive; Activity [14]: inactive; Activity [15]: 90%; Activity [16]: inactive; Activity [18]: 50%; Activity [19]: 117%; Activity [20]: 1.9 µg/mL
O=C1C=C(N2CC2)C(=O)c2nc(-c3ccccc3)ccc21,0.0851 µM,17.8 µM,3.31 µM,inactive,
O=C1C(NCc2ccccc2)=CC(=O)c2nc(-c3ccccc3)ccc21,1.7 µM,66.1 µM,15.5 µM,inactive,
C=CCNC1=CC(=O)c2nc(-c3ccccc3)ccc2C1=O,1.91 µM,43.7 µM,14.1 µM,inactive,
